The list is not random: actives were taken first. Their share in the collection is about 1.2%.
CRFBP-R2 block – antagonists of CRF-BP/CRF-R2 complex, primary screen, cell-based, HEK293, calcium dye fluorescence, uHTS; AID 588475, 2011; CRF-induced calcium fluorescence; 0.59% of 350,000 active; inhibition, % at 11.8 µM;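 active = inhibition of the ligand-induced calcium signal above about 50% at the single tested concentration, limit read from the data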
zfTRPN1 agonist – zebrafish TRPN1 channel agonists, primary screen, cell-based, HEK293, calcium fluorescence | 0.18% of 220,000 active | AID 1424, 2008 | activation, % at 3 µM | HEK293 zebrafish TRPN1-YFP, Fluo-8 calcium fluorescence; 100% = response to 87 µM carbachol | transient receptor potential cation channel N1 (TRPN1/NompC), Danio rerio;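 active = activation above its plate's cutoff, the mean activation of test wells on that plate plus 3 SD, cut at about 19% in these data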
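System: zebrafish TRPN1-YFP in HEK293 cells / Dosing: 3 µM single point / Timing: dye loading 1 h at 37 °C, then 30 min room temperature / Signal: Fluo-8 calcium fluorescence, excitation 470-495 nm, emission 515-575 nm / Read-out basis: percent activation from peak over basal fluorescence ratio, control-normalized / Control set: high carbachol 87 µM, low DMSO alone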
TRPML3 agonist – human TRPML3 channel agonists, primary screen, cell-based, HEK293 TRPML3-YFP, Fluo-8 calcium fluorescence, 3 µM | activation, % at 3 µM | 100% = the carbachol control signal | 0.29% of 220,000 active | Mucolipin-3 (Homo sapiens), Q8TDD5;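 active = activation above its plate's cutoff, the mean activation of the plate's test wells plus 3 SD, cut at about 12% in these data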
Target sequence (Q8TDD5 whole entry, looked up): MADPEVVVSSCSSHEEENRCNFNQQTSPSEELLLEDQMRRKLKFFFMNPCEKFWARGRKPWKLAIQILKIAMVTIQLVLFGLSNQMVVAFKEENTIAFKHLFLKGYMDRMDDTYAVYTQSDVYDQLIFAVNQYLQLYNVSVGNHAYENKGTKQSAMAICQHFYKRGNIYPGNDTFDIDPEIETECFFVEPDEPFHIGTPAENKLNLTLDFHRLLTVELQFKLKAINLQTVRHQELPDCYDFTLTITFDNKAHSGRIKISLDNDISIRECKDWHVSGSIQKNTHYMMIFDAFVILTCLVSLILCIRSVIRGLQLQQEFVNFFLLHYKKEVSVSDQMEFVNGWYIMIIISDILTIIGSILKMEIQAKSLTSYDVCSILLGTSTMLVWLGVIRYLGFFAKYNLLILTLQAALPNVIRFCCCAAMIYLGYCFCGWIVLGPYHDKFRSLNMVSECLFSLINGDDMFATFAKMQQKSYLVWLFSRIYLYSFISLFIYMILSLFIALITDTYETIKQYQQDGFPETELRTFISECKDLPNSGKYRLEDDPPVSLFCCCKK
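Material: HEK293 cells stably carrying human TRPML3-YFP; compound dosing: single dose, 3 µM final nominal compound, 0.3% DMSO final; incubation: 1-h 37 °C dye load, 5-s basal, 120-s post-compound reads; technique: Fluo-8 intracellular calcium fluorescence, excitation 470-495 nm, emission 515-575 nm; read-out basis: percent activation from peak-to-basal fluorescence ratio, scaled between DMSO and carbachol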
CRFR2-BP ag – agonists of CRF-BP/CRF-R2 complex, primary screen, cell-based, HEK293, calcium dye fluorescence, uHTS. calcium dye fluorescence (FLIPR); percent of saturating CRF peptide response. activation, % at 13.2 µM. 0.46% of 350,000 active. AID 588473, 2011;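 active = activation of at least 50%, plus an integration ratio under a set limit after plate pattern correction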
A number is an active result; . = inactive; / = not tested or not shown.

SMILES	CRFBP-R2 block	zfTRPN1 agonist	TRPML3 agonist	CRFR2-BP ag
Cc1ccc(C(=O)NCCNC(=O)CN2CCOCC2)cc1	.	.	.	.
C=CCn1c(C)c(/C=C/c2cc[n+](C)cc2)c2ccccc21	.	/	/	.
COc1cc(CNc2ccccc2SC)cc(OC)c1OC	73	.	.	.
O=C(COC(=O)c1ccccc1O)NC(=O)c1ccc(OC(F)F)cc1	.	/	/	.
Brc1cccc(C2CC(c3ccccc3)n3nnnc3N2)c1 (stereo not given)	54.8	.	.	.
CCOC(=O)N1CCN(C(=O)C2CCN(S(=O)(=O)c3ccccc3)CC2)CC1	.	.	.	.
COc1ccccc1CN(C)C(=O)C(c1ccccc1)c1ccccc1	57.2	/	/	.
CN(CCO)S(=O)(=O)c1ccc2c(c1)C(=NNC(N)=O)c1cc(S(=O)(=O)N(C)CCO)ccc1-2	85	.	.	.
CCC(=O)NC(=S)NNC(=O)c1ccc(OC)cc1	.	.	.	.
CSc1ccccc1C(=O)Nc1cccc([N+](=O)[O-])c1	.	.	.	.
CC(Oc1ccc(Cl)cc1)C(=O)NNC(=S)NC(=O)c1ccco1 (stereo not given)	.	.	.	135
COc1ccc2oc(-c3ccc(NC(=O)c4ccc(N5CCOCC5)c([N+](=O)[O-])c4)cc3)nc2c1	.	.	.	.
CCCCN(c1ccc(C(=O)OC)cc1)S(=O)(=O)c1ccccc1	62.8	.	.	.
CCCC12CN(C(=O)c3ccc([N+](=O)[O-])cc3)CC(C)(CN(C(=O)c3ccc([N+](=O)[O-])cc3)C1)C2=O	126	.	.	.
Cc1ccccc1Oc1cc(-n2ncc(Cl)c(Cl)c2=O)ncn1	65	.	.	.
Cc1ccc(C(=O)N2CCN(C(=O)CN3CCOCC3)C2)cc1	78	.	.	.
COCCn1c(SCC(=O)Nc2cc(C)cc(C)c2)nc2ccccc2c1=O	.	/	/	.
N#Cc1ccsc1NC(=O)c1ccc(Cl)c([N+](=O)[O-])c1	72.1	30.3	19.3	66.7
CCCCn1c(=NC(=O)c2cccnc2)c(C#N)cc2c(=O)n3cccc(C)c3nc21	.	.	.	88.8
Cc1noc(C)c1COC(=O)c1cc(C)n(-c2ccccc2)c1C	50.2	.	.	.
Cc1ccsc1/C=C1\Oc2cc(O)ccc2C1=O	.	/	/	72.4
Cc1ccc(C2(C)NC(=O)N(CC(=O)N3CCc4ccccc43)C2=O)cc1 (stereo not given)	.	/	/	.
c1ccc(C2CC(c3cccs3)Nc3nnnn32)cc1 (stereo not given)	.	.	.	.
CCCCC(=O)NNC(=S)NC(=O)c1ccc(C)cc1	.	.	.	135
Nc1c(C(=O)Nc2nccs2)sc2nc(-c3cccs3)cc(C(F)(F)F)c12	.	.	.	68
SMILES	CRFBP-R2 block	zfTRPN1 agonist	TRPML3 agonist	CRFR2-BP ag
CC12CN(C(=O)c3ccc([N+](=O)[O-])cc3)CC(C)(CN(C(=O)c3ccc([N+](=O)[O-])cc3)C1)C2=O	.	.	.	.
CCOc1ccccc1N=C1SC(CC(=O)Nc2ccc(OC)cc2OC)C(=O)N1CCC1=CCCCC1 (stereo not given)	57.0	.	.	.
O=C(COC(=O)c1n[nH]c2ccccc12)NCCc1ccc(Cl)cc1	.	/	/	.
COc1ccc(C(=O)NNC(=S)NC(=O)c2ccc(Cl)cc2)cc1	.	/	/	117
CCO[C@@H]1OC(C(N)=O)=C[C@H](C(C)(C)C)[C@H]1CCCO	108.6	/	/	.
CC(c1ccco1)N(C(=O)c1cc(Cl)cc(Cl)c1)c1ccccn1 (stereo not given)	.	/	/	.
CC1(C)Cc2ccccc2-c2c1c(=O)n(Cc1ccccc1)c1nnnn21	61.2	.	.	.
COc1ccc([N+](=O)[O-])cc1/C=N/Nc1nn[nH]n1	.	.	.	.
C=CC(=O)Oc1ccc(N2Cc3ccccc3C2=O)cc1	97.5	/	/	.
O=C(Nc1ccccc1)Nc1ccc2nnsc2c1	.	.	.	.
COc1ccc(C(=O)NNC(=S)NC(=O)c2ccco2)cc1	.	.	.	.
COc1ccccc1NS(=O)(=O)c1cc(C(=O)N2CCCC2)ccc1F	79	/	/	.
CCN(c1ccccc1)S(=O)(=O)c1ccc(C(=O)NCCc2ccc(S(N)(=O)=O)cc2)cc1	.	/	/	.
CC(Oc1ccc(Cl)cc1Cl)C(=O)NNC(=O)c1cccnc1 (stereo not given)	.	/	/	.
O=C(O)/C(=C\c1cccs1)c1ccc(F)cc1	.	.	.	.
COc1ccc(CCn2c(=O)c3cccnc3n(Cc3cccc([N+](=O)[O-])c3)c2=O)cc1OC	52	.	.	.
O=C(Nc1ccc(Cl)cc1)Nc1csc([N+](=O)[O-])c1	.	21.7	15.4	.
CC1CCN(C(=S)SCc2nc(N)nc(Nc3ccccc3)n2)CC1	.	.	.	.
Cc1cc(Cl)ccc1OC(C)C(=O)Nc1ccccc1N1CCOCC1 (stereo not given)	.	46	177	110
CCOC(=O)C1CN(S(=O)(=O)c2ccccc2)C1	.	.	.	.
CCCC(=O)Nc1ccc(C(=O)NNC(=S)NC(=O)c2cccs2)cc1	.	.	.	.
Fc1cccc(NC(=S)N2CCn3cccc3C2c2cccnc2)c1 (stereo not given)	.	.	.	.
COc1ccc(NC(=O)CCN2CCCC(C)C2)cc1 (stereo not given)	.	.	.	.
Cc1ncc(S(=O)(=O)c2ccccc2)c(-c2ccccc2Cl)n1	.	.	.	.
Cc1cc(Cl)ccc1OC(C)C(=O)Nc1cccc(S(=O)(=O)N2CCOCC2)c1 (stereo not given)	.	/	/	.
SMILES	CRFBP-R2 block	zfTRPN1 agonist	TRPML3 agonist	CRFR2-BP ag
O=P(CCCCCCCCCP(=O)(c1ccccc1)c1ccccc1)(c1ccccc1)c1ccccc1	.	.	.	.
Fc1ccc(OCCCn2ccnc2)cc1	.	/	/	.
C1=CC2(C=C1)OC21CCC2(C=CC3(C2)OC3C2CCCCC2)CC1 (stereo not given)	.	/	/	.
Cc1noc(C)c1COC(=O)c1cccc(S(=O)(=O)N2c3ccccc3CC2C)c1 (stereo not given)	56	.	.	.
Brc1ccc(CSc2nnc(Cc3c[nH]c4ccccc34)o2)cc1	50.3	.	.	.
COc1cc(NC(=O)CSc2nccc(C)n2)c(C(=O)O)cc1OC	.	.	.	.
CCOc1ccc(C(CCc2ccccc2)NC(=O)c2ccccc2OC)cc1OCC (stereo not given)	75.7	.	.	.
COc1ccccc1C(O)(c1ccccc1)c1ccccc1OC	.	/	/	.
COc1cc(/C=C2\CCC(C)C3=C(c4cc(OC)c(OC)c(OC)c4)C(C#N)=C(N)OC32)cc(OC)c1OC (stereo not given)	.	/	/	63.1
COc1cccc(CN2CCN(c3cccc(C(F)(F)F)c3)CC2)c1OC	54	.	.	.

Source: PubChem (several laboratories)
